According to ChEMBL document CHEMBL1151307, “Effects of tannins from Geum japonicum on the catalytic activity of thrombin and factor Xa of blood coagulation cascade” (J Nat Prod, 1998):
Values belong to the compound of their own block, whether it stands above or below them. Calls of active or inactive are those of the source.

Columns and labels:
[1] = test system: Plasma; assay: Anticoagulant activity in rabbit plasma assessed as prothrombin time at 0.5 mM after 2 mins; assay type: functional, Oryctolagus cuniculus
Procedure, shortened: (§1)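 Rabbit plasma was preincubated 2 min at 37 °C with compound dissolved in 0.05 M Tris buffer plus Tris/0.1 M NaCl, pH 7.5. Clotting was triggered with thromboplastin-calcium reagent and read on a fibrometer. Clotting time is in seconds, mean ± SD (n = 3-5), with Student's t-test against control. A cut-off of >300 s was scored as no clotting.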

[2] = test system: Plasma; assay: Anticoagulant activity in rabbit plasma assessed as thrombin time at 0.5 mM after 2 mins; assay type: functional, Oryctolagus cuniculus
Procedure, shortened: (§2)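 Rabbit plasma, 0.05 M Tris buffer and compound in Tris were preincubated for 2 min at 37 °C. Clotting was started with bovine thrombin (3-4 NIH units/mL) and timed on a fibrometer. Clotting time is in seconds, mean ± SD (n = 3-5), with Student's t-test against control. Clotting beyond 300 s was scored as no clotting.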

[3] = test system: Plasma; assay: Anticoagulant activity in rabbit plasma assessed as activated partial thromboplastin time at 0.5 mM after 2 mins; assay type: functional, Oryctolagus cuniculus
Procedure, shortened: (§3)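 Rabbit plasma with test compound in 0.05 M Tris buffer was incubated with APTT reagent for 2 min at 37 °C. Clotting was started with 25 mM CaCl2 and timed on a fibrometer. Clotting time is in seconds, mean ± SD (n = 3-5), compared with control by Student's t-test. Clotting beyond 300 s was scored as no clotting.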

[4] = test system: Plasma; assay: Anticoagulant activity in rabbit plasma assessed as prothrombin time at 0.25 mM after 2 mins; assay type: functional, Oryctolagus cuniculus
Procedure, shortened: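 PT: 0.05 M Tris/0.1 M NaCl (pH 7.5), compound in Tris and rabbit plasma incubated 2 min at 37 °C. Clotting started with thromboplastin-calcium reagent and timed on a fibrometer. Values are the mean of three determinations (mean ± SD, n = 3-5). Clotting >300 s was taken as no clotting.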

[5] = test system: Plasma; assay: Anticoagulant activity in rabbit plasma assessed as thrombin time at 0.25 mM after 2 mins; assay type: functional, Oryctolagus cuniculus
Procedure, shortened: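 TT: rabbit plasma, 0.05 M Tris and compound in Tris preincubated 2 min, then bovine thrombin (3-4 NIH units/mL) added. Clotting was timed on a fibrometer at 37 °C. Values are the mean of three determinations (mean ± SD, n = 3-5), with >300 s taken as no clotting.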

[6] = test system: Plasma; assay: Anticoagulant activity in rabbit plasma assessed as activated partial thromboplastin time at 0.25 mM after 2 mins; assay type: functional, Oryctolagus cuniculus
Procedure, shortened: (§4)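 APTT: rabbit plasma with compound (dissolved in 0.05 M Tris buffer) and APTT reagent preincubated 2 min, then clotting started with 25 mM CaCl2. Clotting time was read on a fibrometer at 37 °C. Values are the mean of three separate determinations (mean ± SD, n = 3-5), with clotting >300 s recorded as no clotting.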

[7] = test system: Plasma; assay: Anticoagulant activity in rabbit plasma assessed as prothrombin time at 0.1 mM after 2 mins; assay type: functional, Oryctolagus cuniculus; settings: in the assay text read “1 mM” for “0.1 mM”; procedure, shortened: as §1
[8] = test system: Plasma; assay: Anticoagulant activity in rabbit plasma assessed as thrombin time at 0.1 mM after 2 mins; assay type: functional, Oryctolagus cuniculus; settings: in the assay text read “1 mM” for “0.1 mM”; procedure, shortened: as §2
[9] = test system: Plasma; assay: Anticoagulant activity in rabbit plasma assessed as activated partial thromboplastin time at 0.1 mM after 2 mins; assay type: functional, Oryctolagus cuniculus; settings: in the assay text read “1 mM” for “0.1 mM”; procedure, shortened: as §3
[10] = test system: Plasma; assay: Anticoagulant activity in rabbit plasma assessed as prothrombin time at 0.75 mM after 2 mins; assay type: functional, Oryctolagus cuniculus; procedure, shortened: as §1
[11] = test system: Plasma; assay: Anticoagulant activity in rabbit plasma assessed as thrombin time at 0.75 mM after 2 mins; assay type: functional, Oryctolagus cuniculus; procedure, shortened: as §2
[12] = test system: Plasma; assay: Anticoagulant activity in rabbit plasma assessed as activated partial thromboplastin time at 0.75 mM after 2 mins; assay type: functional, Oryctolagus cuniculus; procedure, shortened: as §3
[13] = biological target: T1, Prothrombin (Bos taurus, UniProt P00735); assay: Inhibition of bovine thrombin by Lineweaver-Burke plot analysis
Procedure, shortened: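 Bovine plasma thrombin (0.19 NIH units/mL) was run in 0.05 M Tris/0.1 M NaCl, pH 7.5, at 37 °C. It was preincubated with compound for under 2 min, and the reaction was started with S-2238 at 0.6-1.7 mM. Initial rates were taken as p-nitroaniline release at 405 nm. Inhibition type and Ki came from linear-regression Lineweaver-Burk plots.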

[14] = biological target: T1, Prothrombin; assay: Inhibition of bovine thrombin-catalyzed hydrolysis of S-2238
Procedure, shortened: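 Bovine plasma thrombin (0.19 NIH units/mL solution) in 0.05 M Tris with 0.1 M NaCl (pH 7.5) was preincubated with compound for 2 min at 37 °C. S-2238 was added as a 0.66 mM solution to start the reaction. p-Nitroaniline release was followed at 405 nm over 5 min and expressed as % inhibition. IC50 is the concentration that inhibits 50% of initial activity. Mean of three experiments.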

[15] = biological target: T1, Prothrombin; assay: Inhibition of bovine thrombin-catalyzed hydrolysis of fibrinogen
Procedure, shortened: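 Compound at various concentrations was preincubated with thrombin (0.05 NIH units/mL solution) for 3 min at 37 °C. The reaction was started with fibrinogen (2 mg/mL solution). Clot turbidity was read at 405 nm for 5 min and velocities were taken as mOD/min. IC50 is the concentration that inhibits 50% of initial activity. Mean of three experiments.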

[16] = biological target: T2, Coagulation factor X (Homo sapiens, UniProt P00742); assay: Inhibition of human factor 10a
Procedure, shortened: (§5)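 Compound and 0.20 mM S-2222 were mixed in 0.05 M Tris/0.1 M NaCl, pH 8.3. Reaction was started with factor Xa (50 ng/mL) and 4-nitroanilide release was read at 405 nm over 5 min at 37 °C. IC50 is the concentration giving 50% inhibition of initial activity, mean ± SD of three experiments. Ki was determined with S-2222 at 0.04-0.20 mM.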

[17] = biological target: T2, Coagulation factor X; assay: Inhibition of human factor 10a-catalyzed hydrolysis of S-2222; procedure, shortened: as §5
[18] = Toxicity in po dosed mouse; assay type: organism-based; settings: in vivo
[19] = Toxicity in po dosed rat; assay type: organism-based; settings: in vivo
[20] = biological target: Prothrombin (Bos taurus) (UniProt P00735); assay: Inhibition of bovine thrombin upto 100 uM
Procedure, shortened: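 Bovine plasma thrombin (0.19 NIH units/mL) in Tris/0.1 M NaCl, pH 7.5, was preincubated 2 min at 37 °C with compound in 0.1% DMSO, which also served as vehicle control. Reaction was started with S-2238 (0.66 mM, as added) and read as the rise in A405 over 5 min. Results are percent inhibition of thrombin activity.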

[21] = test system: Plasma; assay: Anticoagulant activity in rabbit plasma assessed as prothrombin time at 0.45 mM after 2 mins; assay type: functional, Oryctolagus cuniculus
Procedure, shortened: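 Rabbit plasma incubated 2 min at 37 °C with compound in 0.05 M Tris buffer plus 0.05 M Tris/0.1 M NaCl (pH 7.5); clotting started with thromboplastin-calcium reagent and timed on a fibrometer at 37 °C; clotting time in seconds, cut-off >300 s; average of three separate determinations (mean ± SD, n = 3-5).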

[22] = test system: Plasma; assay: Anticoagulant activity in rabbit plasma assessed as activated partial thromboplastin time at 0.47 mM after 2 mins; assay type: functional, Oryctolagus cuniculus; procedure, shortened: as §4

T2 sequence (P00742 41-179 limits assumed): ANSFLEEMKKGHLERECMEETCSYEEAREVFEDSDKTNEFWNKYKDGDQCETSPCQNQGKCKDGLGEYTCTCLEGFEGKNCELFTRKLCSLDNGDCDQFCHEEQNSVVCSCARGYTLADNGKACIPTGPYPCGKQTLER
T2 sequence (P00742 235-488 limits assumed): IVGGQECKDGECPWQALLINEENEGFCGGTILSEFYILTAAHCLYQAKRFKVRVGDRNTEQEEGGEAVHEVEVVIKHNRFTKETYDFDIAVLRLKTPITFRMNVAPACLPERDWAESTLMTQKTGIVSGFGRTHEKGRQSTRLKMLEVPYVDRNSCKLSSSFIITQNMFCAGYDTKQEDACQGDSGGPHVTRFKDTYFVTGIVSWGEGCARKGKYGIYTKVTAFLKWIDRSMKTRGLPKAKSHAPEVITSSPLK

SMILES: O=C1OC[C@H]2OC(O)[C@@H]3OC(=O)c4cc(O)c(O)c(O)c4-c4c(cc(O)c(O)c4O)C(=O)O[C@H]3[C@@H]2OC(=O)c2cc(O)c(O)c(O)c2-c2c1cc(O)c(O)c2O (stereo not given in full) [PEDUNCULAGIN]
PT [1]: 13.5 s
TT [2]: 22.7 s
APTT [3]: 43.7 s
PT [4]: 10.2 s
TT [5]: 12.6 s
APTT [6]: 35.3 s
PT [7]: >300 s
TT [8]: >300 s
APTT [9]: >300 s
PT [10]: 15.2 s
TT [11]: 33.5 s
APTT [12]: 60.2 s
Ki [13]: 0.042 µM
IC50 [14]: 0.18 µM
IC50 [15]: 0.15 µM
Ki [16]: 0.99 µM
IC50 [17]: 0.56 µM
LD50 [18]: > 100 mg/kg
LD50 [19]: > 100 mg/kg

SMILES: O=C(OC[C@H]1O[C@@H](OC(=O)c2cc(O)c(O)c(O)c2)[C@H](OC(=O)c2cc(O)c(O)c(O)c2)[C@@H](OC(=O)c2cc(O)c(O)c(O)c2)[C@@H]1OC(=O)c1cc(O)c(O)c(O)c1)c1cc(O)c(O)c(O)c1 [PENTAGALLOYL GLUCOSE]
PT [21]: >300 s
APTT [22]: >300 s
PT [1]: > 300 s
TT [2]: > 300 s
APTT [3]: > 300 s
PT [4]: 13.9 s
TT [5]: >300 s
APTT [6]: 50.6 s
Ki [13]: 3.9 µM
IC50 [14]: 0.11 µM
IC50 [15]: 0.05 µM
Ki [16]: 0.57 µM
IC50 [17]: 0.17 µM

SMILES: O=C(OC[C@H]1O[C@@H](OC(=O)c2ccccc2)[C@H](OC(=O)c2ccccc2)[C@@H](OC(=O)c2ccccc2)[C@@H]1OC(=O)c1ccccc1)c1ccccc1
Activity [20]: inactive

The next lines start with results.

Ki [13]: 0.98 µM
IC50 [14]: 0.28 µM
IC50 [15]: 0.059 µM
Ki [16]: 0.45 µM
IC50 [17]: 0.72 µM
SMILES: O=C1OC[C@@H](O)[C@H]([C@@H]2OC(=O)c3cc(O)c(O)c(O)c3-c3c(O)c(O)c(O)c4c3C(=O)O[C@H]2[C@@H]4O)OC(=O)c2cc(O)c(O)c(O)c2-c2c1cc(O)c(O)c2O [CASUARIIN]
PT [1]: 13.6 s
TT [2]: 12.3 s
APTT [3]: 72.3 s
PT [7]: >300 s
TT [8]: >300 s
APTT [9]: >300 s

Activity [20]: inactive
SMILES: COc1cc(C(=O)OC[C@H]2O[C@@H](OC(=O)c3cc(OC)c(OC)c(OC)c3)[C@H](OC(=O)c3cc(OC)c(OC)c(OC)c3)[C@@H](OC(=O)c3cc(OC)c(OC)c(OC)c3)[C@@H]2OC(=O)c2cc(OC)c(OC)c(OC)c2)cc(OC)c1OC
